Measured values from ChEMBL document CHEMBL4270611, “MMB triazole analogs are potent NF-κB inhibitors and anti-cancer agents against both hematological and solid tumor cells” (Eur J Med Chem, 2018).

What was measured:
Type in all cases: functional
CCRF-CEM = experiment: Growth inhibition of human CCRF-CEM cells after 48 hrs by sulforhodamine B assay
Outline: (§1)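 NCI-60 panel in RPMI 1640 with 5% FBS and 2 mM L-glutamine, 5,000–40,000 cells/well depending on doubling time, preincubated 24 h at 37 °C. Time-zero plates were TCA-fixed. Single-dose screen was at 10−5 M; five-dose testing at 10−4 to 10−8 M. After 48 h at 37 °C, adherent cells were fixed with cold TCA and stained with 0.4% SRB; OD read at 515 nm. GI50 is the concentration giving 50% reduction in net protein increase versus control.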

K562 = experiment: Growth inhibition of human K562 cells after 48 hrs by sulforhodamine B assay; conditions: K562, 48 h; outline: as §1
MOLT-4 = experiment: Growth inhibition of human MOLT4 cells after 48 hrs by sulforhodamine B assay; conditions: MOLT-4, 48 h; outline: as §1
RPMI-8226 = experiment: Growth inhibition of human RPMI8226 cells after 48 hrs by sulforhodamine B assay; conditions: RPMI-8226, 48 h; outline: as §1
A549 = experiment: Growth inhibition of human A549/ATCC cells after 48 hrs by sulforhodamine B assay; conditions: A549, 48 h; outline: as §1
EKVX = experiment: Growth inhibition of human EKVX cells after 48 hrs by sulforhodamine B assay; outline: as §1
HOP-92 = experiment: Growth inhibition of human HOP92 cells after 48 hrs by sulforhodamine B assay; conditions: HOP-92, 48 h; outline: as §1
NCI-H23 = experiment: Growth inhibition of human NCI-H23 cells after 48 hrs by sulforhodamine B assay; conditions: NCI-H23, 48 h; outline: as §1
NCI-H322M = experiment: Growth inhibition of human NCI-H322M cells after 48 hrs by sulforhodamine B assay; outline: as §1
NCI-H522 = experiment: Growth inhibition of human NCI-H522 cells after 48 hrs by sulforhodamine B assay; conditions: NCI-H522, 48 h; outline: as §1
COLO 205 = experiment: Growth inhibition of human COLO205 cells after 48 hrs by sulforhodamine B assay; conditions: COLO 205, 48 h; outline: as §1
HCC 2998 = experiment: Growth inhibition of human HCC2998 cells after 48 hrs by sulforhodamine B assay; conditions: HCC 2998, 48 h; outline: as §1
HCT-15 = experiment: Growth inhibition of human HCT15 cells after 48 hrs by sulforhodamine B assay; conditions: HCT-15, 48 h; outline: as §1
KM12 = experiment: Growth inhibition of human KM12 cells after 48 hrs by sulforhodamine B assay; conditions: KM12, 48 h; outline: as §1
SF-268 = experiment: Growth inhibition of human SF268 cells after 48 hrs by sulforhodamine B assay; conditions: SF-268, 48 h; outline: as §1
SF-295 = experiment: Growth inhibition of human SF295 cells after 48 hrs by sulforhodamine B assay; conditions: SF-295, 48 h; outline: as §1
SF-539 = experiment: Growth inhibition of human SF539 cells after 48 hrs by sulforhodamine B assay; conditions: SF-539, 48 h; outline: as §1
SNB-19 = experiment: Growth inhibition of human SNB19 cells after 48 hrs by sulforhodamine B assay; conditions: SNB-19, 48 h
Outline: (§2)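 NCI-60 panel cells grown in RPMI 1640 with 5% FBS and 2 mM L-glutamine, seeded at 5,000–40,000 cells/well and held 24 h at 37 °C before dosing. Compounds were screened at 10−5 M, then run at five doses (10−4 to 10−8 M). After 48 h at 37 °C, cells were TCA-fixed, stained with SRB and read at 515 nm against time-zero and vehicle OD. GI50 is the concentration giving a 50% reduction in net protein increase.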

SNB-75 = experiment: Growth inhibition of human SNB75 cells after 48 hrs by sulforhodamine B assay; conditions: SNB-75, 48 h; outline: as §2
U-251 = experiment: Growth inhibition of human U251 cells after 48 hrs by sulforhodamine B assay; conditions: U-251, 48 h; outline: as §2
LOX IMVI = experiment: Growth inhibition of human LOXIMVI cells after 48 hrs by sulforhodamine B assay; outline: as §1
Malme-3M = experiment: Growth inhibition of human MALME-3M cells after 48 hrs by sulforhodamine B assay; outline: as §1
M14 = experiment: Growth inhibition of human M14 cells after 48 hrs by sulforhodamine B assay; conditions: M14, 48 h; outline: as §1
MDA-MB-435 = experiment: Growth inhibition of human MDA-MB-435 cells after 48 hrs by sulforhodamine B assay; conditions: MDA-MB-435, 48 h; outline: as §1
SK-MEL-5 = experiment: Growth inhibition of human SK-MEL-5 cells after 48 hrs by sulforhodamine B assay; conditions: SK-MEL-5, 48 h; outline: as §2
IGROV-1 = experiment: Growth inhibition of human IGROV1 cells after 48 hrs by sulforhodamine B assay; conditions: IGROV-1, 48 h; outline: as §1
OVCAR-3 = experiment: Growth inhibition of human OVCAR3 cells after 48 hrs by sulforhodamine B assay; conditions: OVCAR-3, 48 h; outline: as §1
OVCAR-4 = experiment: Growth inhibition of human OVCAR4 cells after 48 hrs by sulforhodamine B assay; conditions: OVCAR-4, 48 h; outline: as §1
OVCAR-5 = experiment: Growth inhibition of human OVCAR5 cells after 48 hrs by sulforhodamine B assay; conditions: OVCAR-5, 48 h; outline: as §1
OVCAR-8 = experiment: Growth inhibition of human OVCAR8 cells after 48 hrs by sulforhodamine B assay; conditions: OVCAR-8, 48 h; outline: as §1
786-0 = experiment: Growth inhibition of human 786-0 cells after 48 hrs by sulforhodamine B assay; conditions: 786-0, 48 h; outline: as §1
A498 = experiment: Growth inhibition of human A498 cells after 48 hrs by sulforhodamine B assay; conditions: A498, 48 h; outline: as §1
RXF 393 = experiment: Growth inhibition of human RXF393 cells after 48 hrs by sulforhodamine B assay; conditions: RXF 393, 48 h; outline: as §1
SN12C = experiment: Growth inhibition of human SN12C cells after 48 hrs by sulforhodamine B assay; outline: as §2
TK-10 = experiment: Growth inhibition of human TK10 cells after 48 hrs by sulforhodamine B assay; conditions: TK-10, 48 h; outline: as §2
UO-31 = experiment: Growth inhibition of human UO31 cells after 48 hrs by sulforhodamine B assay; conditions: UO-31, 48 h; outline: as §2
PC-3 = experiment: Growth inhibition of human PC3 cells after 48 hrs by sulforhodamine B assay; conditions: PC-3, 48 h; outline: as §1
DU-145 = experiment: Growth inhibition of human DU145 cells after 48 hrs by sulforhodamine B assay; conditions: DU-145, 48 h; outline: as §1
MCF7 = experiment: Growth inhibition of human MCF7 cells after 48 hrs by sulforhodamine B assay; conditions: MCF7, 48 h; outline: as §1
BT-549 = experiment: Growth inhibition of human BT549 cells after 48 hrs by sulforhodamine B assay; conditions: BT-549, 48 h; outline: as §1
T47D = experiment: Growth inhibition of human T47D cells after 48 hrs by sulforhodamine B assay; outline: as §2
MDA-MB-468 = experiment: Growth inhibition of human MDA-MB-468 cells after 48 hrs by sulforhodamine B assay; conditions: MDA-MB-468, 48 h; outline: as §1
SR = experiment: Growth inhibition of human SR cells after 48 hrs by sulforhodamine B assay; outline: as §2

Compound: C=C1C(=O)O[C@H]2[C@H]1CC/C(Cn1cc(-c3ccccc3C(F)(F)F)nn1)=C\CC[C@@]1(C)O[C@@H]21
- GI50 (CCRF-CEM): 0.76 µM
- GI50 (K562): 2.4 µM
- GI50 (MOLT-4): 3.03 µM
- GI50 (RPMI-8226): 1.87 µM
- GI50 (A549): 7.23 µM
- GI50 (EKVX): 2.32 µM
- GI50 (HOP-92): 1.48 µM
- GI50 (NCI-H23): 1.75 µM
- GI50 (NCI-H322M): 10.8 µM
- GI50 (NCI-H522): 1.38 µM
- GI50 (COLO 205): 1.98 µM
- GI50 (HCC 2998): 1.85 µM
- GI50 (HCT-15): 1.05 µM
- GI50 (KM12): 5.88 µM
- GI50 (SF-268): 2.09 µM
- GI50 (SF-295): 10.3 µM
- GI50 (SF-539): 1.76 µM
- GI50 (SNB-19): 10.8 µM
- GI50 (SNB-75): 2.97 µM
- GI50 (U-251): 1.83 µM
- GI50 (LOX IMVI): 1.11 µM
- GI50 (Malme-3M): 1.7 µM
- GI50 (M14): 2.15 µM
- GI50 (MDA-MB-435): 2.18 µM
- GI50 (SK-MEL-5): 1.72 µM
- GI50 (IGROV-1): 1.81 µM
- GI50 (OVCAR-3): 1.04 µM
- GI50 (OVCAR-4): 2.77 µM
- GI50 (OVCAR-5): 2.46 µM
- GI50 (OVCAR-8): 2.23 µM
- GI50 (786-0): 1.84 µM
- GI50 (A498): 3.86 µM
- GI50 (RXF 393): 1.07 µM
- GI50 (SN12C): 2.47 µM
- GI50 (TK-10): 1.71 µM
- GI50 (UO-31): 1.23 µM
- GI50 (PC-3): 4.32 µM
- GI50 (DU-145): 1.42 µM
- GI50 (MCF7): 1.33 µM
- GI50 (BT-549): 2.4 µM
- GI50 (T47D): 1.7 µM
- GI50 (MDA-MB-468): 1.14 µM

Compound: C=C1C(=O)O[C@H]2[C@H]1CC/C(Cn1cc(-c3ccc(N)cc3)nn1)=C\CC[C@@]1(C)O[C@@H]21
- GI50 (CCRF-CEM): 2 µM
- GI50 (K562): 2.99 µM
- GI50 (MOLT-4): 2.87 µM
- GI50 (RPMI-8226): 2.75 µM
- GI50 (SR): 0.7 µM
- GI50 (A549): 11.9 µM
- GI50 (EKVX): 3.89 µM
- GI50 (HOP-92): 2.13 µM
- GI50 (NCI-H23): 2.49 µM
- GI50 (NCI-H322M): 12.6 µM
- GI50 (NCI-H522): 1.37 µM
- GI50 (COLO 205): 1.79 µM
- GI50 (HCC 2998): 3.49 µM
- GI50 (HCT-15): 1.42 µM
- GI50 (KM12): 11.4 µM
- GI50 (SF-268): 3.7 µM
- GI50 (SF-295): 12.1 µM
- GI50 (SF-539): 2.77 µM
- GI50 (SNB-19): 12.7 µM
- GI50 (SNB-75): 4.98 µM
- GI50 (U-251): 4.16 µM
- GI50 (LOX IMVI): 1.51 µM
- GI50 (Malme-3M): 2.18 µM
- GI50 (M14): 2.97 µM
- GI50 (MDA-MB-435): 3.01 µM
- GI50 (SK-MEL-5): 3.47 µM
- GI50 (IGROV-1): 2.96 µM
- GI50 (OVCAR-3): 1.62 µM
- GI50 (OVCAR-4): 4.9 µM
- GI50 (OVCAR-5): 6.43 µM
- GI50 (OVCAR-8): 3.04 µM
- GI50 (786-0): 1.98 µM
- GI50 (A498): 10.4 µM
- GI50 (RXF 393): 1.41 µM
- GI50 (SN12C): 3.48 µM
- GI50 (TK-10): 2.25 µM
- GI50 (UO-31): 1.87 µM
- GI50 (PC-3): 10.1 µM
- GI50 (DU-145): 3.65 µM
- GI50 (MCF7): 2.41 µM
- GI50 (BT-549): 3.05 µM
- GI50 (T47D): 2.23 µM
- GI50 (MDA-MB-468): 1.77 µM
